Data on 1 compound can be found in ChEMBL document CHEMBL1125418, “Antimycobacterial activity of a series of pyrazinoic acid esters” (1992).

Type in all cases: functional
Assay [1] deals with Mycobacterium tuberculosis. Nature of the assay: In vitro activity against Mycobacterium strain CES (Mycobacterium tuberculosis). A digest of the protocol:
(§1)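 Agar dilution in compartmented plates of Middlebrook 7H10 agar with 10% OADC, adjusted to pH 5.8 or pH 6.6. Twofold compound dilutions spanned 200–3.12 µg/mL. Plates were made 24–48 h ahead and held at 4 °C. MIC (µg/mL) was the lowest concentration giving 99% (2 log) growth inhibition.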

Assay [2] has as its system Mycobacterium tuberculosis. Nature of the assay: In vitro activity against Mycobacterium strain ATCC 35828 (Mycobacterium tuberculosis). In a few lines: as §1
The test system of assay [3] is Mycobacterium tuberculosis. Nature of the assay: In vitro activity against Mycobacterium strain ING (Mycobacterium tuberculosis). A digest of the protocol: as §1
Assay [4] has as its system Mycobacterium tuberculosis. The experiment in a line: In vitro activity against Mycobacterium strain BAK (Mycobacterium tuberculosis). The settings on record: Mycobacterium tuberculosis; read-out: MIC.
Assay [5] deals with Mycobacterium tuberculosis. The experiment in a line: In vitro inhibitory activity against Mycobacterium tuberculosis (strain type-ATCC 35828) pH 6.6. A digest of the protocol: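 Twofold serial dilutions (200–3.12 µg/mL) in 7H10 agar with 10% OADC enrichment at pH 6.6, in compartmented plates. Plates were stored at 4 °C and used within 24–48 h. A no-drug compartment served as control for each isolate. Plates were incubated for 4 weeks at 37 °C. MIC was the lowest concentration giving 99% (2 log) growth inhibition.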

Assay [6] deals with Mycobacterium tuberculosis. Nature of the assay: In vitro activity against Mycobacterium tuberculosis (strain type-BUR) at pH 5.8. In a few lines:
(§2)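 Middlebrook 7H10 agar plus 10% OADC at pH 5.8 in compartmented plates, with serial twofold dilutions from 200 to 3.12 µg/mL. Plates were prepared 24–48 h before use and stored at 4 °C. A drug-free compartment was included per isolate. Incubation was 37 °C for 4 weeks. MIC was the lowest level producing 99% (2 log) inhibition of growth.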

In assay [7] the test system is Mycobacterium tuberculosis. Nature of the assay: In vitro inhibitory activity against Mycobacterium tuberculosis (strain type-H37Rv) at pH 5.8. In a few lines:
as §2

Assay [8] relates to Mycobacterium kansasii. Nature of the assay: In vitro activity against Mycobacterium strain SWK (Mycobacterium kansasii). In a few lines: (§3)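 Agar dilution MIC against pyrazinamide-resistant clinical isolates on Middlebrook 7H10 agar with 10% OADC at pH 5.8 or pH 6.6. Serial 2-fold dilutions span 200–3.12 µg/mL in compartmented plates made 24–48 h ahead and stored at 4 °C. Each isolate has a drug-free control. Plates were incubated at 37 °C for 4 weeks. MIC is the lowest concentration giving 99% (2 log) growth inhibition.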

The subject of assay [9] is Mycobacterium tuberculosis. The experiment in a line: In vitro activity against Mycobacterium strain MCQ (Mycobacterium tuberculosis). A digest of the protocol:
as §1

The subject of assay [10] is Mycobacterium kansasii. Nature of the assay: In vitro inhibitory activity against Mycobacterium kansasii (strain type-SWK)at pH 5.8. A digest of the protocol: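 Pyrazinamide-resistant isolate SWK tested on Middlebrook 7H10 agar plus 10% OADC adjusted to pH 5.8. Compartmented plates hold 2-fold dilutions from 200 to 3.12 µg/mL, prepared 24–48 h before use and kept at 4 °C, with a drug-free compartment. Incubation was 37 °C for 4 weeks. MIC is the lowest level causing 99% (2 log) growth inhibition.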

Assay [11] has as its system Mycobacterium tuberculosis. The experiment in a line: In vitro activity against Mycobacterium strain DOL (Mycobacterium tuberculosis). The settings on record: Mycobacterium tuberculosis; read-out: MIC.
Assay [12] deals with Mycobacterium tuberculosis. Nature of the assay: In vitro activity against Mycobacterium strain DUB (Mycobacterium tuberculosis). The settings on record: Mycobacterium tuberculosis; read-out: MIC.
Assay [13] deals with Mycobacterium tuberculosis. Nature of the assay: In vitro activity against Mycobacterium strain BUR (Mycobacterium tuberculosis). A digest of the protocol: as §1
The subject of assay [14] is Mycobacterium kansasii. The experiment in a line: In vitro inhibitory activity against Mycobacterium kansasii (strain type-SWK) pH 6.6. A digest of the protocol:
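MIC for pyrazinamide-resistant isolate SWK by agar dilution in Middlebrook 7H10 with 10% OADC at pH 6.6. Serial 2-fold dilutions run 200–3.12 µg/mL in compartmented plates prepared 24–48 h in advance and stored at 4 °C. A drug-free control is included. Plates were held at 37 °C for 4 weeks. The endpoint is 99% (2 log) inhibition of growth.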

Assay [15] concerns Mycobacterium tuberculosis. The experiment in a line: In vitro activity against Mycobacterium strain GLA (Mycobacterium tuberculosis). The settings on record: Mycobacterium tuberculosis; read-out: MIC.
Assay [16] concerns Mycobacterium tuberculosis. Nature of the assay: In vitro inhibitory activity against Mycobacterium tuberculosis (strain type-H37Rv) at pH 6.6. The settings on record: Mycobacterium tuberculosis; read-out: MIC.
In assay [17] the test system is Mycobacterium kansasii. The experiment in a line: In vitro activity against Mycobacterium strain SCH (Mycobacterium kansasii). In a few lines:
as §3

Assay [18] deals with Mycobacterium tuberculosis. The experiment in a line: In vitro activity against Mycobacterium strain LEL (Mycobacterium tuberculosis). The settings on record: Mycobacterium tuberculosis; read-out: MIC.
The test system of assay [19] is Mycobacterium tuberculosis. Nature of the assay: In vitro activity against Mycobacterium strain DOU (Mycobacterium tuberculosis). In a few lines: as §1
Assay [20] concerns Mycobacterium tuberculosis. The experiment in a line: In vitro activity against Mycobacterium strain WOO (Mycobacterium tuberculosis). In a few lines:
as §1

The test system of assay [21] is Mycobacterium tuberculosis. Nature of the assay: In vitro activity against Mycobacterium strain SMA (Mycobacterium tuberculosis). The settings on record: Mycobacterium tuberculosis; read-out: MIC.
The test system of assay [22] is Mycobacterium tuberculosis. The experiment in a line: In vitro inhibitory activity against Mycobacterium tuberculosis (strain type-ATCC 35828)at pH 5.8. A digest of the protocol: as §2

Values after ≈ are worked out from the molar mass of the structure shown.

As usually defined, the MIC is the lowest concentration that inhibits growth of the organism. As to `CN(C)CCOC(=O)c1cnccn1`, the MIC in [1] is 25 µg/mL (≈ 128 µM); in assay [2], 50 µg/mL (≈ 256 µM); in assay [3], 25 µg/mL (≈ 128 µM); in assay [4], 25 µg/mL (≈ 128 µM); in assay [5] it was above 200 µg/mL; in assay [6] it was 25 µg/mL (≈ 128 µM). Further, the MIC is 12.5 µg/mL (≈ 64 µM) in assay [7]; 100 µg/mL (≈ 512 µM) in assay [8]; 25 µg/mL (≈ 128 µM) in assay [9]; 200 µg/mL (≈ 1020 µM) in [10]; 12.5 µg/mL (≈ 64 µM) in assay [11]; 25 µg/mL (≈ 128 µM) in assay [12]. Besides, the MIC in assay [13] is 25 µg/mL (≈ 128 µM); in [14], above 200 µg/mL; in assay [15] it was 25 µg/mL (≈ 128 µM); in [16], 100 µg/mL (≈ 512 µM); in assay [17], 50 µg/mL (≈ 256 µM); in assay [18], 25 µg/mL (≈ 128 µM). The MIC in assay [19], in [20], in [21] and in [22] was 25 µg/mL (≈ 128 µM) each time.
